Screens: PubChem, The Scripps Research Institute Molecular Screening Center
Most compounds without a hit are left out; they make up all but 2.7% or so of the library.
PAFAH1B3 FP inh: PAFAH1B3 enzyme inhibitors, primary screen, biochemical, fluorescence polarization, human; recombinant PAFAH1B3, FP-rhodamine probe; inhibition, % at 3.39 µM; 340,000 tested, 0.28% active;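 active = inhibition above the screen-wide average of all tested compounds plus 3 SD, cut at about 25% in these data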
Target sequence (Q15102 whole entry, looked up): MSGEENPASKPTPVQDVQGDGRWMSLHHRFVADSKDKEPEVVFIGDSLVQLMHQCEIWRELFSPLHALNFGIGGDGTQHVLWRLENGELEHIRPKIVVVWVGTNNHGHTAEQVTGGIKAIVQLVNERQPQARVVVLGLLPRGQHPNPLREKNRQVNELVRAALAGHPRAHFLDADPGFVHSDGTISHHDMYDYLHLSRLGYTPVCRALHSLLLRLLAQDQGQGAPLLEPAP
PAFAH1B2 inh: PAFAH1B2 enzyme inhibitors, primary screen, biochemical, fluorescence polarization, human; recombinant PAFAH1B2, FP-rhodamine activity probe; 340,000 tested, 1.2% active; Platelet-activating factor acetylhydrolase IB subunit alpha2 (Homo sapiens), P68402; inhibition, % at 3.39 µM;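 active = inhibition above the mean of all tested compounds plus 3 SD, cut at about 24% in these data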
Target sequence (P68402 whole entry, looked up): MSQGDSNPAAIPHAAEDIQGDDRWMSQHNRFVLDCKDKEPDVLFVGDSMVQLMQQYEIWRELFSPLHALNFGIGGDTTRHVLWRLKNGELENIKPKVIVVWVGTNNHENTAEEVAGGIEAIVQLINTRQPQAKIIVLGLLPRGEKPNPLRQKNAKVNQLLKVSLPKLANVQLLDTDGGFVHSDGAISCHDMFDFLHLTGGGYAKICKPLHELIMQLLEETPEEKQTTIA
pPAFAH inh: pPAFAH enzyme inhibitors, primary screen, biochemical, fluorescence polarization, human. recombinant pPAFAH, FP-rhodamine probe fluorescence polarization. inhibition, % at 3.39 µM. 330,000 tested, 1.5% active;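 active = inhibition above the mean inhibition across the screen plus 3 SD, cut at about 25% in these data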;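 also: inhibitors block binding of the rhodamine activity-based probe so polarization drops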
ARFGAP1 inh: inhibitors of rat ARFGAP1 GAP activity, primary screen, biochemical, fluorescence polarization, GDP tracer | ADP-ribosylation factor GTPase-activating protein 1 (Rattus norvegicus), Q62848 | AID 651572, 2012 | Arfgap1-stimulated ARF1 GTP hydrolysis, GDP FP detection | inhibition, % at 16.5 µM | 360,000 tested, 0.26% active;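 active = inhibition above a per-plate limit, mean inhibition of low control wells plus 3 SD, cut at about 25% in these data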
Target sequence (Q62848 1-136 limits assumed): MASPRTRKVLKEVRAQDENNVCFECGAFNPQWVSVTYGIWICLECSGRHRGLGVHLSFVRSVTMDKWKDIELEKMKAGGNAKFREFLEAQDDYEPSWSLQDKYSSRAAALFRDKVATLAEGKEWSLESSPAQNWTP
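Material: rat Arfgap1 catalytic domain, aa 1-136; also added: human ARF1(Δ1-17)-GTP substrate; compound dosing: one concentration, 16.5 µM, DMSO 1.26%; incubation: GTP hydrolysis reaction 2 h at 25 °C; measured by: Tracer-displacement fluorescence polarization with EDTA stop, 620/688 nm; evaluation: % inhibition from polarization; repeats: one replicate per compound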
PAFAH2 inh: PAFAH2 enzyme inhibitors, primary screen, biochemical, fluorescence polarization, human; 340,000 tested, 0.99% active; AID 492956, 2010; recombinant PAFAH2, FP-rhodamine activity probe; inhibition, % at 3.39 µM; Platelet-activating factor acetylhydrolase 2, cytoplasmic (Homo sapiens), Q99487;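 active = inhibition above the mean over all tested compounds plus 3 SD, cut at about 30% in these data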;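 also: inhibitors block probe labeling of enzyme so polarization drops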
ASAP1 inh: inhibitors of human ASAP1 ArfGAP activity, primary screen, biochemical, fluorescence polarization | 360,000 tested, 0.19% active | Arf-GAP with SH3 domain, ANK repeat and PH domain-containing protein 1 (Homo sapiens), … | AID 624377, 2012 | inhibition, % at 16.5 µM | ASAP1-stimulated ARF1 GTP hydrolysis, GDP FP detection; in the data active = inhibition above about 25%
Of the large screens only hits and unclear results are named; the others gave an inactive call.

C[C@H](CO)N1C[C@H](C)[C@@H](CN(C)C(=O)Nc2ccc(C(F)(F)F)cc2)Oc2c(NC(=O)Nc3ccc4c(c3)OCO4)cccc2C1=O	PAFAH1B2 inh 61
CC1=C(C#N)c2nc(N)c(C#N)c(C)c2/C1=C\c1ccc(OCC(=O)O)c(Cl)c1	pPAFAH inh 32
Cn1c(O)c(C2=c3ccccc3=NC2=O)[nH]c1=S	none
CCCCC(=O)NC(c1ccc(N(C)C)cc1)c1ccc2cccnc2c1O (stereo not drawn)	pPAFAH inh 26
CCOc1ccc(CCNC(=O)c2ccc3c(=O)[nH]c4c(C(=O)NC(C)C)sc(=S)n4c3c2)cc1	pPAFAH inh 29
O=C(NC1CC1)c1cc2c(s1)-c1ccccc1OC2	none
Cc1cc(-c2ccccc2)n[nH]1	none
COC1OC2COC(c3ccccc3)OC2C2OC12 (stereo not drawn)	none (no result: pPAFAH inh)
O=C(COC(=O)c1ccccn1)Nc1cccc(Cl)c1	none
Cc1cc(=O)oc2c3c(cc(OCC(=O)NC(Cc4ccc(Cl)cc4)C(=O)O)c12)OC(C)(C)CC3 (stereo not drawn)	PAFAH1B2 inh 58, pPAFAH inh 27, PAFAH2 inh 33
Cc1ccc(C2CC(=O)NC(SCc3ccccc3)=C2C#N)cc1 (stereo not drawn)	pPAFAH inh 30
OC(c1ccc(F)cc1)(C1CCCCC1)C(CN1CCOCC1)c1ccccc1 (stereo not drawn)	PAFAH1B2 inh 35
Cc1cc(C(=O)OCC(=O)NC2CC2)ccc1[N+](=O)[O-]	none
C[C@@H]1NS(=O)(=O)c2ccc(F)cc2O[C@@H]1c1ccccc1	none (no result: PAFAH1B3 FP inh, PAFAH1B2 inh, pPAFAH inh, PAFAH2 inh)
COc1ccccc1NC(=O)c1cc2c(CO)cnc(C)c2oc1=Nc1ccc(OC)c(OC)c1	pPAFAH inh 25
COc1ccc(C(=O)NNC2CC(=O)N(Cc3ccc(Cl)cc3)C2=O)cc1OC (stereo not drawn)	pPAFAH inh 33
O=c1[nH]n2c(=O)c3c([nH]c2c1N=Nc1cccc(C(F)(F)F)c1)CCCC3	PAFAH1B2 inh 30, pPAFAH inh 28
CC1=NN(c2ccccc2)C(=O)/C1=C/c1ccc(Cl)cc1	ARFGAP1 inh 28 (no result: pPAFAH inh)
O=C(Cc1ccc(Cl)cc1)Nc1ccc(S(=O)(=O)Nc2cnc3ccccc3n2)cc1	pPAFAH inh 31
Nc1ccc(-c2nc3ccc(N)cc3[nH]2)cc1	none
CCCCC[C@@H]1C=C(C(=O)O)[C@H](c2ccc(CC)cc2)N1S(=O)(=O)c1ccc(C)cc1	none
O=C(OCC(=O)N1CCN(C(=O)c2ccco2)CC1)c1cc(-c2ccco2)nc2ccccc12	pPAFAH inh 31, PAFAH2 inh 52 (no result: ARFGAP1 inh, ASAP1 inh)
O=c1[nH]cnc2c1c(-c1ccccc1)cn2-c1cccc(Cl)c1	pPAFAH inh 34
COc1cc(/C=N/NC(=O)c2ccc(COc3cc(C)ccc3C(C)C)cc2)cc(OC)c1O	none
Clc1ccccc1Cn1c(/C=C/c2ccco2)nc2ccccc21	pPAFAH inh 31
COc1ccc(Cn2c(O)c(C=Nc3ccccc3C(=O)O)c3ccccc3c2=O)cc1	pPAFAH inh 27, PAFAH2 inh 37
Cn1c(SCC(=O)c2ccc(-c3ccccc3)cc2)nnc1-c1ccco1	pPAFAH inh 30
O=[N+]([O-])c1ccc(/C=N/Nc2ccnc3cc(Cl)ccc23)o1	pPAFAH inh 28
CC(C)C(=O)Nc1csc(C(F)(F)F)c1-c1ccccc1	PAFAH1B2 inh 27
COc1cc(/C=C/C(=O)OCC(=O)NCCc2ccc(F)cc2)ccc1OC(F)F	none
C[C@H](CO)N1C[C@H](C)[C@@H](CN(C)C(=O)Nc2ccc3c(c2)OCO3)Oc2c(NC(=O)Nc3ccc(C(F)(F)F)cc3)cccc2C1=O	PAFAH1B2 inh 28
O=C(CNCCC1=CCCCC1)Nc1ccc(N2CCCCCC2)cc1	pPAFAH inh 32
CC(=O)C(Cc1ccccc1)NC(=O)COc1ccc2c(c1)OCO2 (stereo not drawn)	none
Cc1cc(C)c(CN2CCN(C(=O)Cn3cc(C)c(=O)[nH]c3=O)CC2)c(C)c1	none (no result: PAFAH1B3 FP inh, PAFAH1B2 inh, pPAFAH inh, PAFAH2 inh)
O=C(COC(=O)c1cnccn1)Nc1cc(S(=O)(=O)N2CCOCC2)ccc1Cl	none
Cc1nc(NS(=O)(=O)c2ccccc2)sc1C(=O)NNS(=O)(=O)c1ccccc1	none
COC(=O)CCCN1C(=O)NC(c2ccc(-c3ccccc3)cc2)C(C(=O)OCc2ccccc2)=C1C (stereo not drawn)	pPAFAH inh 27
Cc1cc(N2CCN(S(C)(=O)=O)C[C@@H]2C)ccc1N1CCN(Cc2ccccc2)[C@@H](C)C1	none (no result: PAFAH1B3 FP inh, PAFAH1B2 inh, pPAFAH inh, PAFAH2 inh)
N#Cc1cc(F)cc(OCCCN2CCC(C(O)(c3ccccc3)c3ccccc3)CC2)c1	none (no result: PAFAH1B3 FP inh, PAFAH1B2 inh, pPAFAH inh, PAFAH2 inh)
CC1(C(=O)NS(=O)(=O)c2ccc(Cl)cc2)CCN1C(=O)C1(c2ccc(Cl)cc2)CCC1 (stereo not drawn)	none (no result: PAFAH1B3 FP inh, PAFAH1B2 inh, pPAFAH inh, PAFAH2 inh)
COc1cc(OC)c(OC)cc1CN1CCN(S(=O)(=O)c2ccc(NC(C)=O)cc2)CC1	none
Cc1ccc(N=Nc2ccc3ccccc3c2O)cc1	PAFAH1B3 FP inh 52, PAFAH1B2 inh 86, PAFAH2 inh 35
CCCCc1c(-c2ccccc2OC)ncn1Cc1ccccc1F	none (no result: PAFAH1B3 FP inh, PAFAH1B2 inh, pPAFAH inh, PAFAH2 inh)
Cc1[nH]c(=O)[nH]c(=O)c1CCSSCCc1c(C)[nH]c(=O)[nH]c1=O	none (no result: PAFAH1B3 FP inh, PAFAH1B2 inh, pPAFAH inh, PAFAH2 inh)
CCCCC[C@@H]1C=C(C(=O)O)[C@H](c2ccc(F)cc2)N1S(=O)(=O)c1ccc(C)cc1	PAFAH1B2 inh 25
CC(=O)Nc1cc(-c2ccc(F)cc2)cn2c(-c3ccc(S(C)(=O)=O)cc3)cnc12	none (no result: PAFAH1B3 FP inh, PAFAH1B2 inh, pPAFAH inh, PAFAH2 inh)
COC(=O)c1ccccc1NC(=O)CN1CCC(n2nnc3cc(C(F)(F)F)ccc32)CC1	none
CCOC(=O)CN1CCC(c2cc(-c3ccc(Cl)cc3)n[nH]2)CC1	pPAFAH inh 31
CC1CCC2(CC1)SCC(=O)N2c1ccccc1 (stereo not drawn)	PAFAH1B2 inh 27
Cc1ccc(S(=O)(=O)Nc2nc(C)c(C(=O)NNS(=O)(=O)c3cc(C)ccc3C)s2)cc1	PAFAH1B2 inh 28
CN(C(=O)CSc1nnc(-c2cccnc2)o1)C1CCCCC1	none
CCCCOc1ccc(C2OC34CCCCC3C(C#N)(C#N)C2(C#N)C(=N)O4)cc1 (stereo not drawn)	PAFAH1B3 FP inh 57, PAFAH1B2 inh 39, PAFAH2 inh 42 (no result: ARFGAP1 inh, ASAP1 inh)
